As a reminder, the IC50 is the concentration at which inhibition is half-maximal. Broadly, the LD50 is the dose expected to kill half of the subjects tested. The half-life is the time in which the quantity being followed falls by half. A low value points to rapid decline. In general, AUC(0-t) refers to the area under the concentration-time curve up to a stated or last time point. Read a low AUC(0-t) as low exposure. One may read the Tmax as the time at which the peak concentration occurs. One may read the inhibition as the change of the read-out against control, counted positive when it falls. High values mean a strong effect, low ones a weak effect.

SMILES strings stand for the structures.

The target in one data set is NaV1.5 (Homo sapiens, UniProt Q14524). Nature of the data set: Cell membrane chromatography. The class given is binding. As to conditions: capacity factor k′; reflects potential cardiac toxicity; k′ < 0 labeled as 0.
Chain of NaV1.5 (Q14524 whole entry, the tested form may be a part): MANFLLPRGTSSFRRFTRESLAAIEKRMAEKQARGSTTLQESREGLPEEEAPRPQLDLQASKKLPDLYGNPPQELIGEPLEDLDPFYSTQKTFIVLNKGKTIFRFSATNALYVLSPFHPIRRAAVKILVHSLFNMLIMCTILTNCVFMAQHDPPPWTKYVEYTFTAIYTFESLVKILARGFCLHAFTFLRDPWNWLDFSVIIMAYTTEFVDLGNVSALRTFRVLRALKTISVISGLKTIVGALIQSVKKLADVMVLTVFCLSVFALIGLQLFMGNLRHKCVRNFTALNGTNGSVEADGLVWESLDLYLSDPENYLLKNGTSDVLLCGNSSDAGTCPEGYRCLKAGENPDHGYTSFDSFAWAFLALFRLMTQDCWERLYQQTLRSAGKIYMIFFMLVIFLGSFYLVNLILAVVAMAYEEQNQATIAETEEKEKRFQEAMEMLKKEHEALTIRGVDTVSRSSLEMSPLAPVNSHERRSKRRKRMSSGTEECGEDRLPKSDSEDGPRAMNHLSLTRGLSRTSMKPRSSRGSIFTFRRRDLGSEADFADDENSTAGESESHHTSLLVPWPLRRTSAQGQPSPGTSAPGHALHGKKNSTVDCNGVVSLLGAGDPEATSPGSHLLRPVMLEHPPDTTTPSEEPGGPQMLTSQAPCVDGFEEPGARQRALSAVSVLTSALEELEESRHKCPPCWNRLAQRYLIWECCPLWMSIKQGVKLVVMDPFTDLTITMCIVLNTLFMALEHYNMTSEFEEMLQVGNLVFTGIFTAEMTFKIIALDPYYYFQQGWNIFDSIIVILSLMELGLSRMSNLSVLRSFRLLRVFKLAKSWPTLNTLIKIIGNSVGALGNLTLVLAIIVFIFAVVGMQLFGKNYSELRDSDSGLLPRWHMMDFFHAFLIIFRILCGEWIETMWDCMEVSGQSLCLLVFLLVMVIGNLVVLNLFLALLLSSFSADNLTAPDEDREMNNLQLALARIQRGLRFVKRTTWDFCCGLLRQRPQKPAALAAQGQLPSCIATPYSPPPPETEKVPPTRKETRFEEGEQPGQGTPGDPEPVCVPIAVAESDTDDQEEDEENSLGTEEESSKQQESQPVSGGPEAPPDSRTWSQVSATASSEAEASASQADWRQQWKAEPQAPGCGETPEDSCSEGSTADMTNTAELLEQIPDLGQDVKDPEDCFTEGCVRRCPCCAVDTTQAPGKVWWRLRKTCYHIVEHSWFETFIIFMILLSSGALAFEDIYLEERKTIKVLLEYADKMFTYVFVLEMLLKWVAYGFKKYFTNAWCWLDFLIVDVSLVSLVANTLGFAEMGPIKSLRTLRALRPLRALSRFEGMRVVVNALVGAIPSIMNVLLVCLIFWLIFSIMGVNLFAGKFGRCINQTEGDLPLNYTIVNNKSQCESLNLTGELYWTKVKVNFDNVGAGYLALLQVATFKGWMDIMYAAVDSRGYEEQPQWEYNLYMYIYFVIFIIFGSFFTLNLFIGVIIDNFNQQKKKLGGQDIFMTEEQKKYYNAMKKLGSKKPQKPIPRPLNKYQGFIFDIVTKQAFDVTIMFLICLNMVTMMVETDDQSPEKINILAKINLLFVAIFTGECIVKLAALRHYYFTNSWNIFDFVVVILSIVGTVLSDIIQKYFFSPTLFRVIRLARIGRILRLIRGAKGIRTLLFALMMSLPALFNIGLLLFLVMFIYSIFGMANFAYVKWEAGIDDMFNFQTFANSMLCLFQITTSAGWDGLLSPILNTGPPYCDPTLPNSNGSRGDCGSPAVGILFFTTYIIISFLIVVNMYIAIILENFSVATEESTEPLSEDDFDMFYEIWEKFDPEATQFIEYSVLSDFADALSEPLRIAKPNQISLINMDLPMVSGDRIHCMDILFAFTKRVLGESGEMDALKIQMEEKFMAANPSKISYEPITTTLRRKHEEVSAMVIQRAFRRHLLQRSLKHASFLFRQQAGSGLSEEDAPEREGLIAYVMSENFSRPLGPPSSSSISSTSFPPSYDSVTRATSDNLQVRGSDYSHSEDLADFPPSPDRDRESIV
The subject of data set [1] is NaV currents in rat dorsal root ganglion (DRG) neurons. Nature of the data set: Whole-cell patch clamp, sodium current in DRG neurons. In kind it is cell-based. To be noted: for IC50: F-11 rat/mouse fusion cell line, DRG neuron, read-out: IC50 sodium current. The essentials:
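Male rat DRG neurons (180–200 g donors) were dissociated with collagenase IV (2 mg/mL) then trypsin (10 mg/mL) for 30 min, plated on poly-L-lysine and grown in Neurobasal with FBS and B27. Whole-cell voltage clamp used 3–4 MΩ electrodes. I/V steps ran from −90 to +40 mV in 10 mV increments, 50 ms each.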

Data set [2] is described as follows: Systemic toxicity, intravenous. As to conditions: ICR, mouse, in vivo.
Data set [3] deals with rats. Nature of the data set: Sciatic nerve block model. As to conditions: 62.3 mmol/L near sciatic nerve; for motor block duration: extensor postural thrust; for duration of effective sensory blockade: hotplate test. In kind it is in vivo, rat. Put shortly:
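Test compound (62.3 mmol/L) was injected near the sciatic nerve. Hind limbs were tested every 30 min until back to pre-test baseline. Sensory: paw withdrawal latency on a 55 °C hotplate, timed by stopwatch. Motor: extensor postural thrust in grams on a digital balance. Recovery was 50% of baseline.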

Data set [4] deals with rats. Nature of the data set: Cutaneous trunci pinprick model. In kind it is in vivo, rat. To be noted: 62.3 mmol/L, subcutaneous. The essentials: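 Male SD rats under 1%–3% isoflurane had about 6 cm × 6 cm of back shaved, swabbed with alcohol and split into four areas. Test compound (62.3 mmol/L) was given by s.c. infiltration. Pinprick scored 1 for no response and 0 for response. Duration ran from onset to expiration, expressed as mean-score MPE. Effective block was ≥50% MPE; complete block was 100% MPE.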

Data set [5] relates to rats. Description: CFA-induced chronic plantar inflammatory pain model. To be noted: 62.3 mmol/L, 0.2 mL subcutaneous at swollen foot. In kind it is in vivo, rat. The essentials: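 Male SD rats (6–8 weeks, 250–300 g) under 1%–3% isoflurane had CFA injected into the right foot. Test compound (62.3 mmol/L, 0.2 mL) or equal-volume saline was given s.c. at the swollen site. Electronic von Frey stimulation to the side of the foot every 10 min after onset. Anesthesia failed when the value fell to half the limb-weight-to-baseline difference or below.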

Data set [6] concerns rats. Nature of the data set: Gingival incision pain model. In kind it is in vivo, rat. Put shortly:
(§1)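 Oral pain models in rats under 1%–3% isoflurane, with test compound given as local anesthetic. Food intake and body-weight change were measured on a precision balance over 24 h. Facial grooming was video-recorded for 1 h after dosing.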

Data set [7] can be described thus: Systemic toxicity, subcutaneous injection. The class given is in vivo, rat. To be noted: Sprague-Dawley, rat, in vivo, sc.
A further data set deals with SD rats. Description: Systemic toxicity, subcutaneous injection. In kind it is in vivo, rat. To be noted: TI = LD50/ED50, s.c.
Data set [8] has as its system rats. Description: Plantar incisional pain model. The class given is in vivo, rat. To be noted: 0.2 mL near incision. The essentials:
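Rats with a plantar incision received test compound or saline, 0.2 mL, near the incision. Local anesthesia was assessed by von Frey stimulation of the lateral sole.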

The nature of data set [9]: in vitro. The class given is in vitro ADME. To be noted: human, microsomes, pH 7.4.
Another data set relates to NLRP3 inflammasome. Description: NLRP3 inflammasome activation after LPS. The class given is cell-based, rat. Put shortly: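 DRG neurons and NGF-differentiated PC12 cells, with LPS given before or together with test compound. ASC specks: 3% paraformaldehyde 15 min, 0.5% Triton X-100 15 min, 5% BSA 2 h, anti-ASC 1:200 overnight at 4 °C, secondary 1:500 1 h in the dark, DAPI, fluorescence microscopy. Western blot: PVDF, 5% milk 2 h, anti-NLRP3 and anti-caspase-1 1:1000 overnight at 4 °C.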

Data set [10] deals with NaV currents in rat trigeminal neuron (TG) neurons. Nature of the data set: Whole-cell patch clamp, sodium current in TG neurons. The class given is cell-based.
For the next data set, the system named is DRG neurons. Nature of the data set: LPS-induced ROS production, cytoplasmic mtDNA release, 8-OHdG. In kind it is cell-based, rat. As to conditions: PC12 cells.
Data set [11] has as its system rats. Nature of the data set: Dental pulp injury pain model. In kind it is in vivo, rat. To be noted: compared with AT. Put shortly: as §1
Data set [12] in a line: Pharmacokinetics after subcutaneous injection. In kind it is in vivo. As to conditions: male, Sprague-Dawley, rat, plasma, sc, 62.3 mmol/L.
The subject of data set [13] is rats. Nature of the data set: Local anesthetic toxicity, blood biochemistry and organ pathology. The class given is in vivo, rat. The essentials:
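Test compound was given in the rat sciatic nerve block model. Rats were killed at 7 and 14 days. Sciatic nerve and surrounding tissue were HE-stained and inflammatory cells counted in equal-sized areas (nerve:surrounding 1:1). Serum ALT, AST, LDH, α-HBDH, CREA and UREA were run on an automatic analyser. Heart, liver and kidney were HE-stained for pathology.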

For data set [14], the system named is rats. Description: Tooth extraction pain model. In kind it is in vivo, rat. Put shortly: as §1
Another data set has as its target hERG channel (Homo sapiens, UniProt Q12809). Description: hERG potassium current inhibition. In kind it is cell-based.
Data set [15] in a line: in vitro. In kind it is in vitro ADME. As to conditions: rat, microsomes, pH 7.4.
The next data set has as its system IL-1β, IL-6, TNFα. Description: LPS-induced inflammatory factor expression. In kind it is cell-based, rat. To be noted: LPS 24 h, DRG neurons and PC12 cells; similar to LD, stronger than AT.

Chain of hERG channel (Q12809 whole entry): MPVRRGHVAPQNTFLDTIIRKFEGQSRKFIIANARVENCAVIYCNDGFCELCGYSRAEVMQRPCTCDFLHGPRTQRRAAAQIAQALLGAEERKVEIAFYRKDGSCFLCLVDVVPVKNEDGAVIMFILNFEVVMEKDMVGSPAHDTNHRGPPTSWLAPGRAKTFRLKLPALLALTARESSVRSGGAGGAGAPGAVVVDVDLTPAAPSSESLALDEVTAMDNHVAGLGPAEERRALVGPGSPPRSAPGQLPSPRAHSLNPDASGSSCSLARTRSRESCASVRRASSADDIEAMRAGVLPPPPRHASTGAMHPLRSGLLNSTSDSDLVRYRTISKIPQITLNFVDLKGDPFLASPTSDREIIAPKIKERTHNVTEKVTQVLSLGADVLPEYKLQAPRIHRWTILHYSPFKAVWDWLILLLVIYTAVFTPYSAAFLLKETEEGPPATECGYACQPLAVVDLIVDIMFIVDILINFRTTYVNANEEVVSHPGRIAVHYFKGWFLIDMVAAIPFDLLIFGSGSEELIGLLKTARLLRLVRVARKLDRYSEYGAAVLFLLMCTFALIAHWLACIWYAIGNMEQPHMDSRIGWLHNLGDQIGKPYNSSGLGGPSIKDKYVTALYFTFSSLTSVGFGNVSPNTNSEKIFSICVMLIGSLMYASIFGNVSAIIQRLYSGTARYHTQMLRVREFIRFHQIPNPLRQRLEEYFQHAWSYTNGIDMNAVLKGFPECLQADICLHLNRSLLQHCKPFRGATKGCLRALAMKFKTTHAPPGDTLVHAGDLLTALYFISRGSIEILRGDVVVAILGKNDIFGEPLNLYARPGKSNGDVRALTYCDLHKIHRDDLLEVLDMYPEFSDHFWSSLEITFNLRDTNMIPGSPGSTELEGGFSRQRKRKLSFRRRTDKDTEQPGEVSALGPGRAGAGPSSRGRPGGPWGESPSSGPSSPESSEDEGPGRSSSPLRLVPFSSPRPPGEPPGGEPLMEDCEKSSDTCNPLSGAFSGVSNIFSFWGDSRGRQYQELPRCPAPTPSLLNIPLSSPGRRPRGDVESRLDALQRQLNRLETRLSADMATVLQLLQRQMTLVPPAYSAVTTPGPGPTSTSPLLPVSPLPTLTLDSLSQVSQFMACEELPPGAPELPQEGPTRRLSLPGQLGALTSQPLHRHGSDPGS

Regarding `CCCNC(C)C(=O)Nc1c(C)csc1C(=O)OC` (centres unmarked) [AT, Methyl 4-methyl-3-(2-(propylamino)propanamido)thiophene-2-carboxylate, reference compound], the “k′ NaV1.5” value on NaV1.5 was 63. Besides, in data set [1], the IC50 was 71.2 ± 3.06 µM. The same compound returned a 50% lethal dose (LD50) in data set [2] of 38.3 mg/kg. The motor block duration in the data set with rats [3] stood at 90 min. In the data set on rats [4], the subcutaneous infiltration duration was determined as 120 min. The “duration of action (anesthesia) under CFA-induced chronic inflammation” value in the data set with rats [5] came to 30 min. Further, in the data set on rats [6], the face grooming frequency result is on record as “significantly lowered”. The LD50 at 24 h in [7] was 598 mg/kg. Further, the TI in the data set on SD rats worked out at 125.83. Moreover, the “anesthesia result in acute inflammation model through plantar incision” value (shortened to “anesthesia result”) in the data set with rats [8] is recorded as “underperformed”.

Consider `COC(=O)c1scc(C)c1NC(=O)C(C)N1CCN(C(C)C)CC1` (centres unmarked) [AT-13, Methyl 3-(2-(4-isopropylpiperazin-1-yl)propanamido)-4-methylthiophene-2-carboxylate], for which, on NaV1.5, the “k′ NaV1.5” value is 23.2. Besides, in the data set on rats [3], the motor block duration was 140 min and the “duration of effective sensory blockade” value is recorded as 145 min. For the same compound, the subcutaneous infiltration duration in the data set on rats [4] amounted to 275 min. Moreover, the “anesthesia result” value in the data set on rats [8] is “improved results”.

Consider `CCCCN1CCN(C(C)C(=O)Nc2c(C)csc2C(=O)OC)CC1` (centres unmarked) [AT-17, Methyl 3-(2-(4-butylpiperazin-1-yl)propanamido)-4-methylthiophene-2-carboxylate], for which, on NaV1.5, the “k′ NaV1.5” value is 22.4. Besides, the IC50 in data set [1] came to 31.6 ± 2.07 µM. Also, the “reduction in the peak current compared to AT (I‒V relationship)” value in [1] (rat DRG neurons) was 36.35%. In addition, the half-life in “in vitro [9]” is 1.25 h. Further, the “LPS-induced ASC speck formation” value with NLRP3 inflammasome (DRG neurons, PC12 cells) is “inhibits”. Further, the “NLRP3, ASC, and pro-Casp1 expression” value in the data set with NLRP3 inflammasome (LPS, acute and chronic conditions) is “modestly reduced”. Further, the “reduction in peak current compared to AT (I‒V relationship)” value in data set [10] was found to be 10.56%. In data set [2], the LD50 was 43.5 mg/kg. Further, in the data set on DRG neurons, the “LPS-induced ROS production, cytoplasmic mtDNA release, and 8-OHdG levels” value is reported as “reduced”. Also, the “weight loss and pain-related decreases in food intake” value with rats [11] was “more effective”. Moreover, in data set [12], the AUC(0-t) is 5550 ng·h/mL, the Tmax is 1 h and the half-life was 0.823 h. Moreover, in the data set with rats [13] (rats, 7 days and 14 days post-administration), the “ALT, AST, LDH, α-HBDH, CREA, UREA levels vs control group” value is “no marked differences”. In the data set with rats [13] (rats, local administration to the sciatic nerve), the “pathological assessment of heart, liver, and kidney vs control group” value was “no significant pathological changes”. The “number of inflammatory cells in tissues compared with AT” value with rats [13] (sciatic nerve block model, HE, ImageJ) is “significantly lower”. In the data set with rats [3], the motor block duration is 260 min and the “duration of effective sensory blockade” value was 200 min. In addition, the “weight loss and food intake” value in the data set on rats [14] is “significantly mitigating”. The compound further registered a subcutaneous infiltration duration in the data set with rats [4] of 400 min. Also, the “duration of action (anesthesia) under CFA-induced chronic inflammation” value in the data set with rats [5] is 83.3 min. Further, the inhibition at 100 μM/L against hERG channel stood at 38%. The face grooming frequency result with rats [6] is given as “significantly lowered”. Besides, the “recovery in body weight and food intake” value with rats [6] (compared with AT) is on record as “more pronounced recovery”. For the same compound, the LD50 at 24 h in [7] is 424 mg/kg. This compound also gave a TI in the data set with SD rats of 149.17. The half-life in the data set “in vitro [15]” was 1.03 h. Besides, the “anesthesia result” value in the data set with rats [8] was “improved results”. In addition, the “inflammatory factors (IL-1β, IL-6, TNFα) expression” value in the data set with IL-1β, IL-6, TNFα was “significantly inhibited”.
